Test results published in ChEMBL document CHEMBL1156727, “Synthesis and evaluation of curcumin analogues as potential thioredoxin reductase inhibitors” (Bioorg Med Chem, 2008).
Calls of active or inactive are those of the source. The calls are words filed in the database; no cut-off is given here.

Experiments:
[1] = Inhibition of TrxR preincuabatd for 4 mins
HepG2 = assay: Cytotoxicity against TrxR overexpressing human HepG2 cells after 48 hrs by MTT assay; type: functional
Outline: (§1)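 Cells grown in RPMI 1640 with 10% fetal calf serum, penicillin/streptomycin and 2 mM L-glutamine at 37 °C under 5% CO2. Seeded 1×10⁴/well and left overnight, then exposed 48 h to 0–100 µM. MTT was added for 4 h at 37 °C and formazan dissolved in DMSO, read at 570 nm. Run in quadruplicate; GC50 is the concentration giving 50% of control viability.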

A549 [2] = assay: Cytotoxicity against TrxR overexpressing human A549 cells after 48 hrs by MTT assay; type: functional
Outline: as §1

MCF7 = assay: Cytotoxicity against TrxR overexpressing human doxorubicin-resistant MCF7 cells after 48 hrs by MTT assay; type: functional
Outline: as §1

A549 [3] = assay: Cytotoxicity against TrxR overexpressing human cis-diammine-dichloroplatinum (II)-resistant A549 cells after 48 hrs by MTT assay; type: functional
Outline: as §1

[4] = Inhibition of TrxR preincuabatd for 2 hrs
[5] = Inhibition of TrxR preincuabatd for 2 hrs followed by ultrafiltration
[6] = molecular target: T1, Thioredoxin reductase (Homo sapiens) (UniProt Q16881+Q9NNW7+Q86VQ6); assay: Inhibition of TrxR in human MCF7 cells at 50 uM after 12 hrs by insulin reduction assay; type: cell-based
Outline: (§2)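 Cells (1.5×10⁶) in RPMI 1640 were exposed 12 h; controls got <1% DMSO. Cells were trypsinized and lysed in Tris pH 7.4/Triton/deoxycholate/SDS buffer with protease inhibitors, then spun at 16,000g. Lysate was incubated 30 min at 37 °C with 2.5 mg/ml bovine insulin, NADPH and Trx in HEPES/EDTA pH 7.4. The reaction was stopped with guanidine-HCl/DTNB and read at A412. A no-Trx mixture served as background; activity is % of control, n≥3.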

[7] = molecular target: T1, Thioredoxin reductase (Homo sapiens); assay: Inhibition of TrxR in human HeLa cells at 50 uM after 12 hrs by insulin reduction assay; type: cell-based
Outline: as §2

IC50 [1]	Compound	GC50 (A549 [2])	further results
50 µM	O=C(/C=C(O)/C=C/c1ccc(O)cc1)/C=C/c1ccccc1Br	–	–
62.2 µM	CN(C)c1ccc(/C=C/C(=O)/C=C(O)/C=C/c2ccc(CO)o2)cc1	–	GC50 (HepG2): >100 µM
57 µM	COc1cc(/C=C/C(O)=C/C(=O)/C=C/c2ccccc2)ccc1O	–	–
> 100 µM	O=C(/C=C(O)/C=C/c1ccccc1)/C=C/c1ccccc1	–	–
5.1 µM	COc1cc(/C=C2\CCC/C(=C\c3ccc(O)cc3)C2=O)ccc1O	>100 µM	–
> 100 µM	O=C(/C=C/c1ccc(O)cc1)CC(=O)/C=C/c1ccc(O)cc1 [BISDEMETHOXYCURCUMIN]	–	–
20 µM	O=C(/C=C(O)/C=C/c1cccs1)/C=C/c1ccc(O)cc1	–	–
1.3 µM	O=C(/C=C(O)/C=C/c1ccc(CO)o1)/C=C/c1ccccc1	–	GC50 (HepG2): >100 µM
> 100 µM	COc1ccc(/C=C/C(=O)/C=C(O)/C=C/c2ccc(OC)cc2)cc1	–	GC50 (MCF7): >100 µM; GC50 (A549 [3]): >100 µM
13.8 µM	COc1cc(/C=C/C(=O)/C=C(O)/C=C/c2ccc(O)cc2)cc(OC)c1OC	60.1 µM	–
24.9 µM	COc1cc(/C=C2\CCC/C(=C\c3ccc(O)cc3)C2=O)cc(OC)c1OC	–	–
20 µM	COc1cc(/C=C/C(O)=C/C(=O)/C=C/c2ccc(O)cc2)ccc1O [DEMETHOXYCURCUMIN]	–	–
1 µM	COc1cc(/C=C/C(O)=C/C(=O)/C=C/c2ccc(CO)o2)ccc1O	>100 µM	GC50 (MCF7): 10.6 µM; GC50 (A549 [3]): 35.8 µM; GC50 (HepG2): >100 µM
23.3 µM	O=C(/C=C(O)/C=C/c1ccc(O)cc1)/C=C/c1ccccc1	41.3 µM	–
1.6 µM	O=C(/C=C(O)/C=C/c1ccco1)/C=C/c1ccco1	66.4 µM	GC50 (MCF7): 33.6 µM
2 µM	COc1cc(/C=C/C(=O)/C=C(O)/C=C/c2ccc(CO)o2)cc(OC)c1OC	>100 µM	GC50 (HepG2): >100 µM
0.5 µM	COc1cc(/C=C/C(=O)/C=C(O)/C=C/c2ccc(C)o2)ccc1O	>100 µM	GC50 (A549 [3]): 39.4 µM
0.8 µM	COc1ccc(/C=C/C(=O)/C=C(O)/C=C/c2ccc(CO)o2)cc1	–	GC50 (MCF7): 10 µM; GC50 (A549 [3]): 12.1 µM; GC50 (HepG2): >100 µM
38.3 µM	COc1cc(/C=C/C(=O)CC(=O)/C=C/c2ccc(O)c(OC)c2)ccc1O [CURCUMIN]	18.2 µM	GC50 (A549 [3]): 73 µM; IC50 [4]: 4.2 µM
> 100 µM	COc1ccc(/C=C/C(=O)/C=C(O)/C=C/c2ccc(OC)c(OC)c2)cc1OC [DIMETHYLCURCUMIN]	–	–
0.3 µM	Cc1ccc(/C=C/C(=O)/C=C(O)/C=C/c2ccc(C)o2)o1	52.9 µM	Activity [5]: Active; GC50 (MCF7): 48.5 µM; GC50 (A549 [3]): 59.6 µM; Activity [6]: Active; GC50 (HepG2): >100 µM; Activity [7]: Active
